From ChEMBL document CHEMBL2163256, “6-(methylamino)hexane-1,2,3,4,5-pentanol 4-(((1S,2S)-1-hydroxy-2,3-dihydro-1H,1'H-[2,2-biinden]-2-yl)methyl)benzoate (PH46A): a novel small molecule with efficacy in murine models of colitis” (J Med Chem, 2012) come the findings set out here.

Data set [1] relates to Mus musculus. The data set can be described thus: Toxicity in DSS-induced colitis BALB/c mouse model assessed as overt reactions at 30 mg/kg, po qd for 7 days relative to vehicle-treated control. The data set is classed as organism-based. The arrangement: dose 30 mg/kg, route oral. The following applies: in vivo, 168 h.
Data set [2] concerns Mus musculus. The data set can be described thus: Antiinflammatory activity against DSS-induced colitis BALB/c mouse model assessed as decrease in disease activity index at 5 mg/kg, po qd for 7 days measured on day 7 relative to vehicle-treated control. The data set is classed as functional. The arrangement: scale not given: the % may be the effect or the level left. A digest of the protocol: (§1)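 Female SPF BALB/c mice, 6−8 weeks old; colitis induced by 5% DSS in tap drinking water (renewed every second day) for 7 days. Daily oral dosing for 7 days as suspension/solution in 0.5% carboxymethyl cellulose/2% Tween 80. Daily body weight; DAI per mouse each day from weight loss, occult blood and stool consistency; colon length at autopsy. Mean ± SEM, n = 6−7.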

The subject of data set [3] is Mus musculus. The data set can be described thus: Antiinflammatory activity against DSS-induced colitis BALB/c mouse model assessed as reduction in IL1b level at 5 mg/kg, po qd for 7 days measured on day 7 relative to vehicle-treated control. The data set is classed as functional, organism-based. The arrangement: dose 5 mg/kg. A digest of the protocol:
(§2)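 DSS colitis in female BALB/c mice (5% DSS in drinking water, 7 days, daily oral dosing). At autopsy, colon remaining after histology sampling snap-frozen, stored at −20 °C, thawed, contents removed, chopped and homogenized; supernatant protein determined. IL1b, IL6 and TNFα in colon supernatant by sandwich ELISA, expressed as ng/mg. Mean ± SEM, n = 6−7.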

Data set [4] relates to Mus musculus. The data set can be described thus: Antiinflammatory activity against DSS-induced colitis BALB/c mouse model assessed as reduction in IL6 level at 5 mg/kg, po qd for 7 days measured on day 7 relative to vehicle-treated control. The data set is classed as functional, organism-based. The arrangement: dose 5 mg/kg. Summed up:
as §2

In data set [5] the test system is Mus musculus. The data set can be described thus: Antiinflammatory activity against DSS-induced colitis BALB/c mouse model assessed as reduction in shortening of colon at 5 mg/kg, po qd for 7 days measured on day 7 relative to vehicle-treated control. The data set is classed as functional. Also on record: scale not given: the % may be the effect or the level left. Summed up: as §1

Data set [6] concerns Mus musculus. The data set can be described thus: Antiinflammatory activity against DSS-induced colitis BALB/c mouse model assessed as reduction in histological colon damage score at 5 mg/kg, po qd for 7 days measured on day 7 relative to vehicle-treated control. The data set is classed as functional. Also on record: scale not given: the % may be the effect or the level left. Summed up:
(§3)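 After 7 days of 5% DSS with daily oral dosing, about 1 cm distal colon was fixed in 10% formaldehyde-saline, paraffin-embedded, cut into 5 μm serial sections and H&E-stained. Scoring covered cell infiltration (0−3) and extent of injury (0−3), done blinded by two independent observers.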

Data set [7] has as its system Mus musculus. The data set can be described thus: Antiinflammatory activity against DSS-induced colitis BALB/c mouse model assessed as prevention of body weigth loss at 5 mg/kg, po qd for 7 days measured on day 7 relative to vehicle-treated control. The data set is classed as functional. Summed up:
as §1

Data set [8] concerns Mus musculus. The data set can be described thus: Antiinflammatory activity against DSS-induced colitis BALB/c mouse model assessed as reduction in TNFalpha level at 5 mg/kg, po qd for 7 days measured on day 7 relative to vehicle-treated control. The data set is classed as functional, organism-based. Also on record: dose 5 mg/kg. A digest of the protocol: as §2
The test system of data set [9] is Mus musculus. The data set can be described thus: Antiinflammatory activity against DSS-induced colitis BALB/c mouse model assessed as decrease in myeloperoxidative activity at 5 mg/kg, po qd for 7 days measured on day 7 relative to vehicle-treated control. The arrangement: scale not given: the % may be the effect or the level left. The data set is classed as functional. A digest of the protocol: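 In the 7-day 5% DSS BALB/c colitis model with daily oral dosing, colon MPO was measured in homogenized snap-frozen colon supernatant (protein determined) by a standard method.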

Data set [10] concerns Mus musculus. The data set can be described thus: Antiinflammatory activity against po dosed DSS-induced colitis BALB/c mouse model assessed as reduction in IL6 level administered daily once for 7 days measured on day 7 relative to vehicle-treated control. The data set is classed as functional, organism-based. A digest of the protocol:
as §2

The test system of data set [11] is Mus musculus. The data set can be described thus: Antiinflammatory activity against DSS-induced colitis BALB/c mouse model assessed as increase in colon lenght at 30 mg/kg, po qd for 7 days relative to vehicle-treated control. The data set is classed as functional, organism-based. The arrangement: dose 30 mg/kg. Summed up: as §1
The subject of data set [12] is Mus musculus. The data set can be described thus: Antiinflammatory activity against DSS-induced colitis BALB/c mouse model assessed as reduction in IL6 level at 30 mg/kg, po qd for 7 days measured on day 7 relative to vehicle-treated control. Also on record: dose 30 mg/kg. The data set is classed as functional, organism-based. A digest of the protocol:
as §2

For data set [13], the system named is Mus musculus. The data set can be described thus: Antiinflammatory activity against DSS-induced colitis BALB/c mouse model assessed as prevention of body weight loss at 10 mg/kg, po qd for 7 days relative to vehicle-treated control. Also on record: dose 10 mg/kg. The data set is classed as functional, organism-based. Summed up: as §1
Data set [14] concerns Mus musculus. The data set can be described thus: Antiinflammatory activity against po dosed DSS-induced colitis BALB/c mouse model assessed as reduction in shortening of colon administered daily once for 7 days measured on day 7 relative to vehicle-treated control. The data set is classed as functional, organism-based. Summed up:
as §1

Data set [15] deals with Mus musculus. The data set can be described thus: Antiinflammatory activity against po dosed DSS-induced colitis BALB/c mouse model assessed as reduction in histological colon damage score administered daily once for 7 days measured on day 7. The data set is classed as functional, organism-based. Summed up:
as §3

The test system of data set [16] is Mus musculus. The data set can be described thus: Antiinflammatory activity in IL-10 -/- BALB/c mouse assessed as prevention of weight loss at 300 mg/kg, po administered as divided dose 3 times a week for 9 weeks relative to vehicle-treated control. Also on record: dose 300 mg/kg. The data set is classed as functional, organism-based. A digest of the protocol:
(§4)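 IL-10−/− BALB/c-background mice, bred SPF, treated from 6−8 weeks of age by oral gavage of 300 mg/kg/week in distilled water (vehicle), Mon/Wed/Fri, for 9 weeks. Weight, rectal bleeding and prolapse monitored. At 9 weeks serum SAA was measured by sandwich ELISA. Proximal colon (1 cm) was fixed, H&E-stained and scored blinded by two observers (maximum 4). n = 9 vehicle, 11 treated; Student's t test.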

In data set [17] the test system is Mus musculus. The data set can be described thus: Antiinflammatory activity against DSS-induced colitis BALB/c mouse model assessed as decrease in disease activity index at 30 mg/kg, po qd for 7 days relative to vehicle-treated control. The data set is classed as functional, organism-based. Also on record: dose 30 mg/kg. A digest of the protocol:
as §1

The test system of data set [18] is Mus musculus. The data set can be described thus: Antiinflammatory activity in IL-10 -/- BALB/c mouse assessed as reduction in histological colon damage score at 300 mg/kg, po administered as divided dose 3 times a week for 9 weeks relative to vehicle-treated control. The data set is classed as functional, organism-based. Also on record: dose 300 mg/kg. Summed up:
as §4

Data set [19] concerns Mus musculus. The data set can be described thus: Antiinflammatory activity against po dosed DSS-induced colitis BALB/c mouse model assessed as reduction in IL1b level administered daily once for 7 days measured on day 7 relative to vehicle-treated control. The data set is classed as functional, organism-based. A digest of the protocol: as §2
The subject of data set [20] is Mus musculus. The data set can be described thus: Antiinflammatory activity against po dosed DSS-induced colitis BALB/c mouse model assessed as decrease in disease activity index administered daily once for 7 days measured on day 7 relative to vehicle-treated control. The data set is classed as functional, organism-based. Summed up: as §1
The subject of data set [21] is Mus musculus. The data set can be described thus: Antiinflammatory activity in IL-10 -/- BALB/c mouse assessed as prevention of rectal prolapse at 300 mg/kg, po administered as divided dose 3 times a week for 9 weeks relative to vehicle-treated control. The data set is classed as functional, organism-based. Also on record: dose 300 mg/kg. Summed up:
as §4

In data set [22] the test system is Mus musculus. The data set can be described thus: Antiinflammatory activity against DSS-induced colitis BALB/c mouse model assessed as increase in colon lenght at 10 mg/kg, po qd for 7 days relative to vehicle-treated control. The data set is classed as functional, organism-based. The arrangement: dose 10 mg/kg. A digest of the protocol:
as §1

Data set [23] concerns Mus musculus. The data set can be described thus: Antiinflammatory activity against DSS-induced colitis BALB/c mouse model assessed as reduction in IL1b level at 30 mg/kg, po qd for 7 days measured on day 7 relative to vehicle-treated control. The data set is classed as functional, organism-based. Also on record: dose 30 mg/kg. Summed up:
as §2

Data set [24] concerns Mus musculus. The data set can be described thus: Antiinflammatory activity against DSS-induced colitis BALB/c mouse model assessed as reduction in TNFalpha level at 30 mg/kg, po qd for 7 days measured on day 7 relative to vehicle-treated control. The data set is classed as functional, organism-based. The arrangement: dose 30 mg/kg. A digest of the protocol: as §2
Data set [25] concerns Mus musculus. The data set can be described thus: Antiinflammatory activity against DSS-induced colitis BALB/c mouse model assessed as decrease in disease activity index at 10 mg/kg, po qd for 7 days relative to vehicle-treated control. The data set is classed as functional, organism-based. Also on record: dose 10 mg/kg. Summed up:
as §1

Data set [26] relates to Mus musculus. The data set can be described thus: Antiinflammatory activity in IL-10 -/- BALB/c mouse assessed as prevention of rectal bleeding at 300 mg/kg, po administered as divided dose 3 times a week for 9 weeks relative to vehicle-treated control. The data set is classed as functional, organism-based. Also on record: dose 300 mg/kg. A digest of the protocol: as §4

Data set [27] has as its system Mus musculus. The data set can be described thus: Antiinflammatory activity against po dosed DSS-induced colitis BALB/c mouse model assessed as reduction in TNFalpha level administered daily once for 7 days measured on day 7 relative to vehicle-treated control. The data set is classed as functional, organism-based. Summed up:
as §2

Calls of active or inactive are those of the source. The rule behind the calls is not given here.

Regarding `O=C(O)c1ccc(C[C@@]2(C3=Cc4ccccc4C3)Cc3ccccc3[C@H]2O)cc1` [listing 1 of 2 here], in the data set with Mus musculus [1], the Activity result is “Non-toxic”.
Regarding `C[C@]12C=CC(=O)C=C1CC[C@@H]1[C@@H]2[C@@H](O)C[C@@]2(C)[C@H]1CC[C@]2(O)C(=O)CO` [PREDNISOLONE], the Activity is 50% in the data set on Mus musculus [2]; 39% with Mus musculus [5]; 26% with Mus musculus [6]; 12.6% in the data set with Mus musculus [7]; 54% in the data set on Mus musculus [9]. The result in the data set with Mus musculus [3], with Mus musculus [4] and in the data set on Mus musculus [8] was Active.
Consider `O=C(O)c1ccc(C[C@@]2(C3=Cc4ccccc4C3)Cc3ccccc3[C@H]2O)cc1` [listing 2 of 2 here], for which the Activity entry with Mus musculus [10], in the data set on Mus musculus [14], with Mus musculus [15], in the data set with Mus musculus [19], with Mus musculus [20] and in the data set with Mus musculus [27] was “Dose-dependent effect” each time. For the same compound, the result in the data set on Mus musculus [11], in the data set with Mus musculus [12], in the data set on Mus musculus [13], with Mus musculus [17], in the data set on Mus musculus [18] and in the data set on Mus musculus [22] was Active. Besides, the outcome in the data set with Mus musculus [23], in the data set with Mus musculus [24] and with Mus musculus [25] was Active. Further, the outcome in the data set with Mus musculus [16], in the data set with Mus musculus [21] and in the data set with Mus musculus [26] was inactive.
